From publication PMC7559877 (iScience, 2020) come the findings set out here.

For one experiment, the system named is U937. The experiment can be described thus: Tumoricidal activity against human lymphoma cell line U937. The class given is cell-based. As to conditions: U-937.
For a further experiment, the system named is JE6.1. The experiment can be described thus: Tumoricidal activity against human lymphoma cell line JE6.1. Type of experiment: cell-based.
A further experiment relates to Raji. The experiment in a line: Tumoricidal activity against human lymphoma cell line Raji. Type of experiment: cell-based.
The subject of a further experiment is DL tumor cells. The experiment can be described thus: In vitro tumoricidal activity. Type of experiment: cell-based, murine. As to conditions: Mus musculus, read-out: growth inhibition, highest inhibition recorded.
A further experiment deals with IFN-γ. The experiment in a line: IFN-γ production by CTLs derived from treated DL mice. The settings on record: CD8+ T cells; text to Figure 5K. The class given is in vivo. Summed up: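 CD8+ T cells (CTLs) are taken from DL lymphoma-bearing mice treated with oral test compound plus rIL15-activated dendritic cells and compared with cells from untreated DL mice. IFN-γ is read by flow cytometry histogram. Data shown are representative of four experiments (n = 4).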

Experiment [1] has as its system CD4+CD25+FOXP3+ Treg cells. The experiment in a line: Flow cytometry of CD4+CD25+FOXP3+ Treg cells in DL mice. The class given is in vivo. The settings on record: in the spleen (so in the source); DL mouse 19.4%; Figure 2I. (In general: Flow cytometry measures light scatter and fluorescence of single cells or particles in a stream.)
The subject of another experiment is THP-1. The experiment in a line: Tumoricidal activity against human lymphoma cell line THP-1. The class given is cell-based.

As usually defined, the IC50 is the point on the concentration scale where inhibition reaches its midpoint. By inhibition is commonly meant the relative decrease from the control value, in per cent. On to `Cc1cccc(-c2nn3c(c2-c2ccnc4ccc(C(N)=O)cc24)CCC3)n1` [galunisertib], for which the IC50 in the experiment with U937 came to 124 nM; in the experiment with JE6.1, 164 nM; with Raji, 776 nM; in the experiment on THP-1 it was 108 nM. Also, the inhibition at 10 µM in the experiment on DL tumor cells is ~80%. The “IFN-γ in T cells derived from treated animals” value with IFN-γ is on record as 52%. Besides, the “CD4+CD25+ cells” value in experiment [1] is “intermediate effect”.
